# Assay results taken from ChEMBL document CHEMBL1833805, “Histone deacetylase inhibitors from Burkholderia thailandensis” (2011).
# Activity calls are given as the source filed them. The rule behind the calls is not given here.
# Tests used:
# [1] = target: Histone deacetylase 4 (Homo sapiens) (UniProt P56524); assay: Inhibition of human HDAC4 assessed as deacetylated substrate level using RHKAcKAc as substrate by fluorometric analysis
# Outline: (§1)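 Recombinant human HDAC4 with fluorogenic p53 379–382 peptide RHKAcKAc as substrate. Compound tested at 10 doses in duplicate, 3-fold serial dilution from 20 µM. Two steps: incubation with substrate, then digestion with a developing mixture. Fluorescence read at 360 nm excitation / 460 nm emission, proportional to deacetylated substrate.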
# MDA-MB-231 [2] = assay: Antitumor activity against human MDA-MB-231 cells implanted subcutaneously in mouse assessed as inhibition of tumor cell growth at 1.6 to 2.4 mg/kg, ip administered on day 1 to 4 measured on day 5 by hollow fiber assay; format: functional
# Outline: (§2)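 Human tumour cell lines from a standard 12-line panel encapsulated in polyvinylidene fluoride hollow fibres (500,000 Da exclusion), implanted intraperitoneally or subcutaneously in mice; drug given IP at 2.4 and 1.6 mg/kg/dose on days 1–4; fibres retrieved and viable cell mass determined day 5; T/C versus vehicle-only injected controls.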
# CAKI-1 [3] = assay: Ratio of FK228 TGI to compound TGI for human Caki1 cells; format: functional
# OVCAR-5 = assay: Antitumor activity against human OVCAR5 cells implanted subcutaneously in mouse assessed as inhibition of tumor cell growth at 1.6 to 2.4 mg/kg, ip administered on day 1 to 4 measured on day 5 by hollow fiber assay; format: functional; outline: as §2
# NCI-H322M [4] = assay: Cytotoxicity against human NCI-H322M cells after 6 days by MTT assay; format: functional; conditions: 144 h
# COLO 205 [5] = assay: Cytotoxicity against human COLO205 cells after 6 days by MTT assay; format: functional; conditions: COLO 205, 144 h
# SN12C [6] = assay: Cytotoxicity against human SN12C cells after 6 days by MTT assay; format: functional; conditions: 144 h
# MDA-MB-468 [7] = assay: Cytotoxicity against human MDA-MB-468 cells after 6 days by MTT assay; format: functional; conditions: MDA-MB-468, 144 h
# SF-295 [8] = assay: Antitumor activity against human SF295 cells implanted subcutaneously in mouse assessed as inhibition of tumor cell growth at 1.6 to 2.4 mg/kg, ip administered on day 1 to 4 measured on day 5 by hollow fiber assay; format: functional; outline: as §2
# MDA-MB-231 [9] = assay: Cytotoxicity against human MDA-MB-231 cells after 6 days by MTT assay; format: functional; conditions: MDA-MB-231, 144 h
# NCI-H23 = assay: Antitumor activity against human NCI-H23 cells implanted subcutaneously in mouse assessed as inhibition of tumor cell growth at 1.6 to 2.4 mg/kg, ip administered on day 1 to 4 measured on day 5 by hollow fiber assay; format: functional; outline: as §2
# A498 [10] = assay: Ratio of FK228 TGI to compound TGI for human A498 cells; format: functional
# [11] = target: Histone deacetylase 8 (Homo sapiens) (UniProt Q9BY41); assay: Inhibition of human HDAC8 assessed as deacetylated substrate level using RHKKAc as substrate by fluorometric analysis
# Outline: as §1, with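 “HDAC1 or HDAC8” for “HDAC4”, “RHKKAc” for “RHKAcKAc”, “Substrate incubated” for “Two steps: incubation”, “compound,” for “substrate,”, “the mixture was digested” for “digestion”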
# NCI = assay: Cytotoxicity against human NCI60 cells after 6 days by MTT assay; format: functional; conditions: 144 h
# U-251 [12] = assay: Ratio of FK228 LC50 to compound LC50 for human U251 cells; format: functional
# A498 [13] = assay: Ratio of FK228 LC50 to compound LC50 for human A498 cells; format: functional
# A498 [14] = assay: Cytotoxicity against human A498 cells after 6 days by MTT assay; format: functional; conditions: A498, 144 h
# SN12C [15] = assay: Ratio of FK228 TGI to compound TGI for human SN12C cells; format: functional
# SF-295 [16] = assay: Cytotoxicity against human SF295 cells after 6 days by MTT assay; format: functional; conditions: SF-295, 144 h
# UACC-257 [17] = assay: Cytotoxicity against human UACC257 cells after 6 days by MTT assay; format: functional; conditions: UACC-257, 144 h
# SF-295 [18] = assay: Ratio of FK228 TGI to compound TGI for human SF295 cells; format: functional
# U-251 [19] = assay: Ratio of FK228 TGI to compound TGI for human U251 cells; format: functional
# U-251 [20] = assay: Cytotoxicity against human U251 cells after 6 days by MTT assay; format: functional; conditions: U-251, 144 h
# NCI-H322M [21] = assay: Ratio of FK228 TGI to compound TGI for human NCI-H322M cells; format: functional
# ACHN [22] = assay: Ratio of FK228 TGI to compound TGI for human ACHN cells; format: functional
# MDA-MB-231 [23] = assay: Ratio of FK228 TGI to compound TGI for human MDA-MB-231 cells; format: functional
# RXF 393 [24] = assay: Ratio of FK228 LC50 to compound LC50 for human RXF393 cells; format: functional
# ACHN [25] = assay: Cytotoxicity against human ACHN cells after 6 days by MTT assay; format: functional; conditions: 144 h
# SW-620 = assay: Antitumor activity against human SW620 cells implanted subcutaneously in mouse assessed as inhibition of tumor cell growth at 1.6 to 2.4 mg/kg, ip administered on day 1 to 4 measured on day 5 by hollow fiber assay; format: functional; outline: as §2
# LOX IMVI = assay: Antitumor activity against human LOXIMVI cells implanted subcutaneously in mouse assessed as inhibition of tumor cell growth at 1.6 to 2.4 mg/kg, ip administered on day 1 to 4 measured on day 5 by hollow fiber assay; format: functional; outline: as §2
# U-251 [26] = assay: Antitumor activity against human U251 cells implanted subcutaneously in mouse assessed as inhibition of tumor cell growth at 1.6 to 2.4 mg/kg, ip administered on day 1 to 4 measured on day 5 by hollow fiber assay; format: functional; outline: as §2
# CAKI-1 [27] = assay: Cytotoxicity against human Caki1 cells after 6 days by MTT assay; format: functional; conditions: CAKI-1, 144 h
# MDA-MB-435 = assay: Antitumor activity against human MDA-MB-435 cells implanted subcutaneously in mouse assessed as inhibition of tumor cell growth at 1.6 to 2.4 mg/kg, ip administered on day 1 to 4 measured on day 5 by hollow fiber assay; format: functional; outline: as §2
# COLO 205 [28] = assay: Ratio of FK228 LC50 to compound LC50 for human COLO205 cells; format: functional
# NCI-H522 = assay: Antitumor activity against human NCI-H522 cells implanted subcutaneously in mouse assessed as inhibition of tumor cell growth at 1.6 to 2.4 mg/kg, ip administered on day 1 to 4 measured on day 5 by hollow fiber assay; format: functional; outline: as §2
# COLO 205 [29] = assay: Antitumor activity against human COLO205 cells implanted subcutaneously in mouse assessed as inhibition of tumor cell growth at 1.6 to 2.4 mg/kg, ip administered on day 1 to 4 measured on day 5 by hollow fiber assay; format: functional; outline: as §2
# MDA-MB-468 [30] = assay: Ratio of FK228 TGI to compound TGI for human MDA-MB-468 cells; format: functional
# UO-31 [31] = assay: Cytotoxicity against human UO31 cells after 6 days by MTT assay; format: functional; conditions: UO-31, 144 h
# UACC-257 [32] = assay: Ratio of FK228 TGI to compound TGI for human UACC257 cells; format: functional
# RXF 393 [33] = assay: Cytotoxicity against human RXF393 cells after 6 days by MTT assay; format: functional; conditions: RXF 393, 144 h
# UO-31 [34] = assay: Ratio of FK228 TGI to compound TGI for human UO31 cells; format: functional
# RXF 393 [35] = assay: Ratio of FK228 TGI to compound TGI for human RXF393 cells; format: functional
# UACC-62 = assay: Antitumor activity against human UACC62 cells implanted subcutaneously in mouse assessed as inhibition of tumor cell growth at 1.6 to 2.4 mg/kg, ip administered on day 1 to 4 measured on day 5 by hollow fiber assay; format: functional; outline: as §2
# [36] = target: Histone deacetylase 1 (Homo sapiens) (UniProt Q13547); assay: Inhibition of human HDAC1 assessed as deacetylated substrate level using RHKKAc as substrate by fluorometric analysis
# Outline: as §1, with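 “HDAC1 or HDAC8” for “HDAC4”, “RHKKAc” for “RHKAcKAc”, “Substrate incubated” for “Two steps: incubation”, “compound,” for “substrate,”, “the mixture was digested” for “digestion”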
# COLO 205 [37] = assay: Ratio of FK228 TGI to compound TGI for human COLO205 cells; format: functional
# [38] = Antitumor activity against human […] cells implanted subcutaneously in mouse assessed as inhibition of tumor cell growth at 1.6 to 2.4 mg/kg, ip administered on day 1 to 4 measured on day 5 by hollow fiber assay; format: functional; outline: as §2
# [39] = read-out: LC50 (the source's name)
# Sequence of Histone deacetylase 8 (Homo sapiens) (Q9BY41 whole entry): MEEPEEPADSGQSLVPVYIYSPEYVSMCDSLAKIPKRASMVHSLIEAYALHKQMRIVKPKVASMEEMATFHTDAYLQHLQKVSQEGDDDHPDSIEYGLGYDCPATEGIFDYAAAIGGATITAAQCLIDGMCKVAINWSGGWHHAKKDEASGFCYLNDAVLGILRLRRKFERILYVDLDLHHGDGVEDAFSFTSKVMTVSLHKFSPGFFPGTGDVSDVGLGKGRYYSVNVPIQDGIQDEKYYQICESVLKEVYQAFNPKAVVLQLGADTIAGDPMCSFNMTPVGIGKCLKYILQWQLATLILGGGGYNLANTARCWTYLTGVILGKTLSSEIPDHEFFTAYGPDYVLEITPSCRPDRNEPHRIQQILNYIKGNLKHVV
# Sequence of Histone deacetylase 4 (Homo sapiens) (P56524 whole entry): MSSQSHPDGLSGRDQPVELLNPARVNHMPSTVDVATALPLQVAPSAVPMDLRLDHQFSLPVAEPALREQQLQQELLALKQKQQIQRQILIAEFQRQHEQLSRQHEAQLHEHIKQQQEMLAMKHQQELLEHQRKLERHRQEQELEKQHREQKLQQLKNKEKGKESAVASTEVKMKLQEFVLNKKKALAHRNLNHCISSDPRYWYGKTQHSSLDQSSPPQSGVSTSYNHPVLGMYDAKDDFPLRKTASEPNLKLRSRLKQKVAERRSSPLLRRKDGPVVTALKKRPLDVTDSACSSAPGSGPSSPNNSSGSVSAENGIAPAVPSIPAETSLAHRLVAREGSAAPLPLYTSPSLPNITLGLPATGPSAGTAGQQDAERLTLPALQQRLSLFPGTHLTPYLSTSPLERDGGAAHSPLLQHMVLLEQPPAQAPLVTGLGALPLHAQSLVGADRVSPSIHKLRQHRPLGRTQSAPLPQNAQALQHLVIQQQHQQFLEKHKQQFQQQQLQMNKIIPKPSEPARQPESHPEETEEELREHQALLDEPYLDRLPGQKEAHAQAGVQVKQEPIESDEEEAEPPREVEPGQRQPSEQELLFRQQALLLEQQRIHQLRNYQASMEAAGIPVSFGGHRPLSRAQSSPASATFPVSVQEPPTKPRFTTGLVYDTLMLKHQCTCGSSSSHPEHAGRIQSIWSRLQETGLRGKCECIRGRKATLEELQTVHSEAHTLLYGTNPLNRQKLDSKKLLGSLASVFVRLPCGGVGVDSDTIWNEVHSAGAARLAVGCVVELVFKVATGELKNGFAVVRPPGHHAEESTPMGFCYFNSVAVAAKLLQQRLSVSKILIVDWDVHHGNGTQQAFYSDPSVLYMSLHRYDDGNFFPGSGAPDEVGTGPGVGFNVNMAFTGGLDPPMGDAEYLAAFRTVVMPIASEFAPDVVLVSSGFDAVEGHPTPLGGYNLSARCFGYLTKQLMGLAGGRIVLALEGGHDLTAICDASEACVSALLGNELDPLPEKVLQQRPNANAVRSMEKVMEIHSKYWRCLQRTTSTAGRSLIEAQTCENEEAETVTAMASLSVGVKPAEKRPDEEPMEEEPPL
# Sequence of Histone deacetylase 1 (Homo sapiens) (Q13547 whole entry): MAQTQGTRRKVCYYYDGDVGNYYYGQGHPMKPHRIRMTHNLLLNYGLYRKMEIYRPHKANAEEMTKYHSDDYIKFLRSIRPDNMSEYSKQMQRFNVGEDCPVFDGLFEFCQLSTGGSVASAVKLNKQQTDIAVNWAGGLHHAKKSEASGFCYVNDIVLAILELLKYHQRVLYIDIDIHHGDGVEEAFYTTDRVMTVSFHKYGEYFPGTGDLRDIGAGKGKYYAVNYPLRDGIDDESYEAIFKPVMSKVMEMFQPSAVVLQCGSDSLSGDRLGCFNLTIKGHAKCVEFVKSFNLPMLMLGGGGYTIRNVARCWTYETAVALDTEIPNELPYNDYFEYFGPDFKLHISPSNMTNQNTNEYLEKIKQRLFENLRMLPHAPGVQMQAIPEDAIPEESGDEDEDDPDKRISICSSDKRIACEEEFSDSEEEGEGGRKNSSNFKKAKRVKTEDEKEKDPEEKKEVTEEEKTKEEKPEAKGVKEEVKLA
smiles,measurement,setting,value
CC[C@H](C)[C@H]1NC(=O)[C@H]2CSSCC/C=C/[C@H](CC(=O)N[C@H](CC[S+](C)[O-])C(=O)N2)OC(=O)C[C@@H]1O (stereo partly specified) [SPIRUCHOSTATIN C],inhibition,[1],Active
same,T/C,MDA-MB-231 [2],>50%
same,Ratio,CAKI-1 [3],2.1
same,T/C,OVCAR-5,>50%
same,TGI,NCI-H322M [4],100 nM
same,TGI,COLO 205 [5],8 nM
same,CC50,COLO 205 [5]; [39],15 nM
same,TGI,SN12C [6],160 nM
same,TGI,MDA-MB-468 [7],23 nM
same,T/C,SF-295 [8],>50%
same,TGI,MDA-MB-231 [9],150 nM
same,T/C,NCI-H23,>50%
same,Ratio,A498 [10],2.4
same,inhibition,[11],Active
same,TGI,NCI,830 nM
same,CC50,NCI; [39],7700 nM
same,Ratio,U-251 [12],3.6
same,Ratio,A498 [13],3.6
same,TGI,A498 [14],12 nM
same,CC50,A498 [14]; [39],55 nM
same,Ratio,SN12C [15],2.1
same,TGI,SF-295 [16],110 nM
same,TGI,UACC-257 [17],33 nM
same,Ratio,SF-295 [18],2.3
same,Ratio,U-251 [19],2.7
same,TGI,U-251 [20],12 nM
same,CC50,U-251 [20]; [39],37 nM
same,Ratio,NCI-H322M [21],2.3
same,Ratio,ACHN [22],4
same,Ratio,MDA-MB-231 [23],2.4
same,Ratio,RXF 393 [24],1.8
same,TGI,ACHN [25],180 nM
same,T/C,SW-620,>50%
same,T/C,LOX IMVI,>50%
same,T/C,U-251 [26],>50%
same,TGI,CAKI-1 [27],880 nM
same,T/C,MDA-MB-435,>50%
same,Ratio,COLO 205 [28],6
same,T/C,NCI-H522,>50%
same,T/C,COLO 205 [29],>50%
same,Ratio,MDA-MB-468 [30],3.9
same,TGI,UO-31 [31],320 nM
same,Ratio,UACC-257 [32],2.9
same,TGI,RXF 393 [33],16 nM
same,CC50,RXF 393 [33]; [39],170 nM
same,Ratio,UO-31 [34],4.9
same,Ratio,RXF 393 [35],3.8
same,T/C,UACC-62,>50%
same,inhibition,[36],Active
same,Ratio,COLO 205 [37],3.8
same,T/C,[38],>50%
